Screens from PubChem BioAssay.
Only a selection was taken, and hits are over-represented in it overall.
UPR XBP1 act: activators of adaptive arm of unfolded protein response (XBP1); CHO-XBP1 luciferase reporter, IRE1-XBP1 UPR activation, luminescence; percent of tunicamycin response, DMSO as zero; activation, % at 20 µM; 330,000 tested, 0.33% active; AID 463104;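 active = versus positive control, 20 µM dose yields 30% or more activation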;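 also: 100% = tunicamycin at 10 µg/mL and 0% = DMSO only wells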
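Material: CHO-XBP1 cells stably carrying IRE1-XBP1-driven luciferase reporter | Medium: F12 with 10% serum | Compound dosing: 20 µM single concentration, DMSO 1% | Incubation: Overnight seeding at 37 °C, 6 h compound treatment at 37 °C | Detection: Steady-Glo luminescence read | Read-out basis: % activation of reporter signal versus tunicamycin and DMSO controls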
A1 inh: inhibitors of the anti-apoptotic protein A1, read as caspase activation | 330,000 tested, 0.066% active | AID 2462 | MEF A1-2A-BIM cells, Caspase-Glo 3/7 luminescence, 3 h; percent of clofoctol response, vehicle zero | caspase activation, % (concentration not given with the values);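 active = over half of replicate activation scores above 10%, or exactly half above 10 with the replicate mean above 10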
CHOP inh: inhibitors of CHOP induction in ER stress response | CHO-K1 CHOP-promoter luciferase, tunicamycin-induced, 15-18 h | inhibition, % at 10 µM | 220,000 tested, 3.8% active;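 active = compounds that reduced the stress-induced luciferase reporter signal by more than about 70% of percent inhibition, limit read from the data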;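 also: 0% = tunicamycin plus vehicle and 100% = wells without tunicamycin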
CHOP UPR activ: activators of apoptotic arm of unfolded protein response (CHOP); CHO-CHOP luciferase reporter, UPR activation, luminescence; percent of tunicamycin response over DMSO baseline; activation, % at 10 µM; 330,000 tested, 0.34% active;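 active = at 10 µM dose, activation of 40% or more, normalized to positive control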;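 also: 100% = tunicamycin at 10 µg/mL and 0% = DMSO alone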
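Dosing – one dose, 10 µM in 0.5% DMSO · System – CHO-CHOP cells, stable luciferase reporter of PERK-eIF2a-CHOP signalling · Input – 500 cells/well · Control set – tunicamycin 10 µg/mL final as positive, DMSO-only wells as negative · Timing – 6 h compound treatment, 37 °C · Measure – % activation vs tunicamycin · Technique – luminescence read with Steady-Glo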
An asterisk follows results filed as active; ? = inconclusive; . = not tested or not shown; ! = not confirmed by another sample.

SMILES | UPR XBP1 act | A1 inh | CHOP inh | CHOP UPR activ
O=C(Nc1ccc(-n2ccc(C(F)(F)F)n2)cc1)Nc1cccc(Cl)c1 | 9 | 0 | 59 | 16
Cc1ccc(C(C)C)c(OCC(=O)NN=C2CCCC(=O)C2)c1 | 2 | 0 | . | -1
NC(N)=NCCSSCCN=C(N)N | . | . | 7 | .
COc1cccc(NS(=O)(=O)c2ccc3c(c2)CC(=O)N3)c1 | 0 | 0 | . | 0
Cc1nnc(NC(=O)c2nc(S(=O)(=O)Cc3ccccc3C)ncc2Cl)s1 | -8 | -1 | . | 26
COc1cc2nc(-c3ccccc3)nc(N3CCCC3)c2cc1OC | . | . | 82* | .
O=C(NCCCN1CCCC1=O)c1cc(-c2cccnc2)nc2ccc(Cl)cc12 | -2 | 1 | 3 | 0
CCOc1cc(/C=C2\SC(=O)N(CC(=O)Nc3ccccc3F)C2=O)cc([N+](=O)[O-])c1O | -2 | 0 | 93* | 2
Cc1ccc(/C(O)=C/C(=O)C(=O)NNC(=O)C(O)(c2ccccc2)c2ccccc2)cc1 | -5 | 2 | 85* | 0
CCCC(C)C(=O)Nc1nc(C)c(-c2csc(Nc3ccc(Cl)cc3)n2)s1 (stereo not drawn) | -2 | -2 | 73* | 8
O=C(NCCCn1ccnc1)c1cnn2c1NC(c1ccccc1)CC2C(F)(F)F (stereo not drawn) | -4 | 1 | 2 | -2
COc1ccc(Nc2oc(-c3ccc(Cl)cc3)nc2C#N)cc1 | 4 | 0 | 85* | 3
Cc1ccc(N=Nc2c(N)[nH]n3c(=O)cc(-c4ccccc4)nc23)cc1 | 2 | 1 | 75* | 1
O=C(Nc1nccs1)c1c(O)c2cccc3c2n(c1=O)CCC3 | 3 | 0 | 108* | 13
CCOc1ccccc1C1C(C#N)=C(N)Nc2onc(-c3ccccc3)c21 (stereo not drawn) | -1 | 1 | 10 | -1
CC1=NNC(=O)/C1=C\c1cn(-c2ccccc2)nc1-c1cccs1 | -9 | 16* | 110* | -9
CCn1c(=O)c(C(=O)Nc2ccccn2)c(O)c2ccccc21 | 0 | 0 | 81* | 0
CC(C)(C)c1ccc(OC(=O)c2ccc3snnc3c2)cc1 | 2 | 0 | 15 | 4
CCC(C(=O)NC1CCCC1)N(C(=O)Cn1nnc(-c2ccc(C)o2)n1)c1ccccc1OC (stereo not drawn) | 0 | 1 | . | 1
COc1ccc(/C=N/Nc2ccc(C(F)(F)F)cc2[N+](=O)[O-])cc1O | 0 | 0 | 76* | 0
COc1ccc(NC2CCCN(C(=O)c3ccc(CSC)o3)C2)cc1OC (stereo not drawn) | -3 | 1 | . | -1
CCc1ccc2n(-c3ccc(OC)cc3)c([S-])c(C(=O)Nc3cc(C)cc(C)c3)[n+]2c1 | 3 | -1 | 0 | 4
O=C(NC1CCCCCC1)c1cc2n(n1)C(C(F)(F)F)CC(c1ccco1)N2 (stereo not drawn) | -2 | ? | 74* | -3
CC(C)(C)C(=O)C(Cl)C(=O)Nc1ccccc1 (stereo not drawn) | 54* | 1 | 80* | 21
COc1ccccc1CN=Cc1[nH]c2ccc(Br)c(Cl)c2c1O | 2 | -1 | 60 | 0
SMILES | UPR XBP1 act | A1 inh | CHOP inh | CHOP UPR activ
CCN(CCCNC(=O)CNC(=O)c1nn(-c2ccc(OC)cc2OC)c(=O)c2ccccc12)c1cccc(C)c1 | -3 | 0 | . | 3
Cc1ccccc1NC(=O)c1ccc([N+](=O)[O-])o1 | 0 | 1 | 66 | 2
O=C(CCN1C(=O)c2ccccc2C1=O)Oc1ccc2ccccc2c1 | 1 | 1 | 39 | 0
CC1(C)NC(=O)N(CC(=O)OCC(=O)Nc2cc(S(=O)(=O)N3CCCCC3)ccc2Cl)C1=O | -1 | 1 | 79* | 1
CCCn1cnc2c(c1=O)c1nc3ccccc3nc1n2CCc1ccccc1 | -2 | -1 | 73* | -1
COc1ccc(CCNC(=O)c2cc3c(=O)n4cccc(C)c4nc3s2)cc1OC | 12 | 0 | . | 1
COc1ccc(S(=O)(=O)NC2CCCCC2)cc1C | -3 | 0 | 83* | -2
Cc1nc2c3ccccc3nc(NNC(=O)CCC(=O)N3CCCC(C)C3)n2n1 (stereo not drawn) | -2 | 0 | . | -1
CC(C)CN(CC(C)C)c1nnc(NC(=O)Cn2c(=O)oc3ccccc32)s1 | 2 | 0 | 79* | 0
CCOC(=O)c1c(NC(=O)COc2cccc3c2CCN(CC)C3=O)sc2c1CCC2 | 1 | 0 | 78* | -2
COc1cccc(N2CCN(C(=S)Nc3ccccc3)CC2)c1 | -1 | 0 | . | 3
COc1ccc(N2CCN(C(=O)C3CCC(Cn4c(=S)[nH]c5ccccc5c4=O)CC3)CC2)cc1 (stereo not drawn) | 0 | 2 | 71* | 3
COC(=O)C1=C(N)Oc2cc(C)n(CCCn3ccnc3)c(=O)c2C1c1ccc(Cl)cc1 (stereo not drawn) | -7 | 0 | 77* | 0
CN1CCN(CC(O)c2ccccc2)CC1 (stereo not drawn) | -3 | 0 | 80* | 1
COc1ccc(N(C(=O)CCl)C(C(=O)NCCc2ccccc2)c2cccs2)cc1 (stereo not drawn) | . | 1 | 93* | .
O=C1CC(c2ccccc2)CC(O)=C1C=Nc1ccccc1 (stereo not drawn) | 26 | 0 | 60 | 35
CN1CC(c2ccc(Cl)c(Cl)c2)[C@@]2(COc3ccccc3C2=O)[C@@]12C(=O)Nc1ccccc12 (stereo partly drawn) | 2 | 0 | 74* | 1
CCOc1ccc(N(CC(=O)NCc2ccco2)S(=O)(=O)c2ccc(OC)c(OC)c2)cc1 | 0 | 3 | -3 | -2
CCOC(=O)c1c(NC(=O)COC)sc2c1CCCC2 | -1 | 0 | 86* | 0
COc1ccccc1-c1nnc(SCC(=O)NCc2c(C)c(Cl)cc(C(C)C)c2O)o1 | -7 | 0 | 75* | 0
COc1cc(OC)cc(C(=O)NNC(=O)C(=O)Nc2cc(OC)c(Cl)cc2OC)c1 | -4 | -1 | . | 0
COc1cc(NC(=O)C(=O)NNC(=O)C2CCCCC2)c(OC)cc1Cl | 1 | 0 | 85* | 1
Cc1ccc(C2CC(C(F)F)n3ncc(C(=O)Nc4cnn(Cc5ccccc5C)c4)c3N2)cc1 (stereo not drawn) | -9 | 0 | 73* | 3
CC(C)(C)NC(=O)NC(=O)COC(=O)COc1ccc2c(c1)CCC2 | -2 | 0 | 85* | -1
CC(C)Sc1nnc2n(CCc3ccccc3)c(=O)c3c4c(sc3n12)COC(C)(C)C4 | 1 | 0 | . | 2
Cc1c(C(=O)NCc2cccnc2)oc2ccc(S(=O)(=O)N3CC(C)CC(C)C3)cc12 (stereo not drawn) | 1 | 0 | 102* | -2
CCCCC1(Cc2ccc([N+](=O)[O-])cc2)C(=O)N(c2ccccc2)N(c2ccccc2)C1=O | 0 | 0 | 77* | 14
CCC(C)Oc1cc(-c2ccnc(Nc3cccc(Cl)c3)n2)ccn1 (stereo not drawn) | -6 | 1 | 93* | -2
CCCCC(c1nnnn1C1CCCC1)N1CCN(C2CCCC2)CC1 (stereo not drawn) | -4 | 1 | 18 | 2
Cc1ccc(CNC(=O)CNC(=O)c2ccco2)cc1 | 5 | -1 | . | -1
